Data taken from ChEMBL document CHEMBL1821590, “Novel dihydropyrimidines and its pyrazole derivatives: synthesis and pharmacological screening” (Eur J Med Chem, 2011).
Values after ≈ are worked out from the molar mass of the structure shown.

Assays:
Assay type in all cases: functional
Aspergillus niger [1] = experiment: Antimicrobial activity against Aspergillus niger at 25 ug/ml by paper disc method; details: read-out: IZ
Outline: (§1)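 Paper disc method against A. niger and C. albicans, with compounds at 25, 50 and 100 µg/mL. Amphotericin-B as standard.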

Candida albicans [2] = experiment: Antimicrobial activity against Candida albicans at 25 ug/ml by paper disc method; details: read-out: IZ; outline: as §1
Pseudomonas aeruginosa [3] = experiment: Antimicrobial activity against Pseudomonas aeruginosa at 50 ug/ml by agar plate diffusion technique; details: read-out: IZ
Outline: (§2)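 Agar plate diffusion against E. coli, P. aeruginosa, S. aureus and B. subtilis, with compounds at 25, 50 and 100 µg/mL. Streptomycin as standard.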

[4] = Antioxidant activity assessed as hydrogen peroxide scavenging activity after 10 mins
Outline: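 H2O2 (20 mM) in PBS pH 7.4. 1 mL of sample or ascorbic acid in methanol (12.5–100 µg/mL) added to 2 mL H2O2 solution. A230 read after 10 min. % inhibition = [1 − (Vt/Vc)] × 100. Triplicate, averaged. IC50 derived from % inhibition across concentrations.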

Metaphire posthuma [5] = experiment: Anthelmintic activity against Pheretima posthuma assessed as time taken for parasite death at 0.1% w/v
Outline: (§3)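 Earthworms (Pheretima posthuma, spelled Perituma posthuma in text) exposed to test compounds at 0.1, 0.2 and 0.5% w/v. Albendazole served as standard, with an untreated control. Paralysis was recorded as the time until worms became motionless, then time to death was recorded, in minutes. Each value is the mean of three determinations with S.D.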

Metaphire posthuma [6] = experiment: Anthelmintic activity against Pheretima posthuma assessed as time taken for complete parasite paralysis at 0.2% w/v
Outline: (§4)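 Earthworms (Pheretima posthuma) exposed to test solutions at 0.1, 0.2 and 0.5% w/v; time in minutes to complete paralysis (worms motionless) recorded. Albendazole as standard. Mean of three determinations ± S.D.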

[7] = Antioxidant activity assessed as inhibition of lipid peroxidation using egg lecithin liposomes incubated for 1 hr
Outline: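 Egg lecithin (3 mg/mL, phosphate buffer pH 7.4) sonicated 10 min to form liposomes. Sample or ascorbic acid (12.5–100 µg/mL) added. Peroxidation induced with FeCl3 and L-ascorbic acid, 1 h at 37 °C. Stopped with HCl/TCA/TBA/BHA, boiled 15 min, centrifuged, supernatant read at 532 nm. Triplicate. % inhibition vs control. IC50 derived.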

Pseudomonas aeruginosa [8] = experiment: Antimicrobial activity against Pseudomonas aeruginosa at 25 ug/ml by agar plate diffusion technique; details: read-out: IZ; outline: as §2
Bacillus subtilis [9] = experiment: Antimicrobial activity against Bacillus subtilis at 50 ug/ml by agar plate diffusion technique; details: read-out: IZ; outline: as §2
Candida albicans [10] = experiment: Antimicrobial activity against Candida albicans at 100 ug/ml by paper disc method; details: read-out: IZ; outline: as §1
Metaphire posthuma [11] = experiment: Anthelmintic activity against Pheretima posthuma assessed as time taken for parasite death at 0.5% w/v; outline: as §3
Aspergillus niger [12] = experiment: Antimicrobial activity against Aspergillus niger at 50 ug/ml by paper disc method; details: read-out: IZ; outline: as §1
Bacillus subtilis [13] = experiment: Antimicrobial activity against Bacillus subtilis at 100 ug/ml by agar plate diffusion technique; details: read-out: IZ; outline: as §2
Staphylococcus aureus [14] = experiment: Antimicrobial activity against Staphylococcus aureus at 100 ug/ml by agar plate diffusion technique; details: read-out: IZ; outline: as §2
[15] = Antioxidant activity assessed as nitric oxide radical scavenging activity after 150 mins
Outline: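 10 mM sodium nitroprusside (4 mL), PBS pH 7.4 (1 mL) and sample or ascorbic acid in DMSO (1 mL, 12.5–100 µg/mL), incubated 150 min at 25 °C. Nitrite detected with sulphanilic acid (5 min) then naphthylethylenediamine (30 min, diffused light). Read at […]. Triplicate. % inhibition = [1 − (Vt/Vc)] × 100. IC50 derived from it.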

[16] = Antioxidant activity assessed as potassium ferricyanide ion reducing power after 20 mins
Outline: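 Oyaizu method. Samples or ascorbic acid in DMF (12.5–100 µg/mL) mixed with 0.2 M phosphate buffer pH 6.6 and 1% potassium ferricyanide, 20 min at 50 °C. 10% TCA added, centrifuged. Supernatant mixed with water and 0.1% FeCl3, read at 700 nm. % = [(Vt/Vc) − 1] × 100. IC50 derived.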

Staphylococcus aureus [17] = experiment: Antimicrobial activity against Staphylococcus aureus at 25 ug/ml by agar plate diffusion technique; details: read-out: IZ; outline: as §2
Pseudomonas aeruginosa [18] = experiment: Antimicrobial activity against Pseudomonas aeruginosa at 100 ug/ml by agar plate diffusion technique; details: read-out: IZ; outline: as §2
Escherichia coli [19] = experiment: Antimicrobial activity against Escherichia coli at 50 ug/ml by agar plate diffusion technique; details: read-out: IZ; outline: as §2
Escherichia coli [20] = experiment: Antimicrobial activity against Escherichia coli at 100 ug/ml by agar plate diffusion technique; details: read-out: IZ; outline: as §2
Metaphire posthuma [21] = experiment: Anthelmintic activity against Pheretima posthuma assessed as time taken for complete parasite paralysis at 0.5% w/v; outline: as §4
Aspergillus niger [22] = experiment: Antimicrobial activity against Aspergillus niger at 100 ug/ml by paper disc method; details: read-out: IZ; outline: as §1
[23] = Antiinflammatory activity assessed as inhibition of albumin denaturation at 100 ug/ml by UV-visible spectrophotometry
Outline: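 Compounds dissolved in minimal DMF, diluted in PBS pH 7.4 (final DMF <2.5%). 1 mL test solution (100 µg/mL) plus 1 mL 1% albumin in PBS, 15 min at 27 ± 1 °C, then heated 10 min at 60 ± 1 °C. After cooling, turbidity read at 660 nm. % inhibition = [(Vt/Vc) − 1] × 100 against a no-drug control. Triplicate, averaged. Diclofenac standard.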

Metaphire posthuma [24] = experiment: Anthelmintic activity against Pheretima posthuma assessed as time taken for complete parasite paralysis at 0.1% w/v; outline: as §4
Bacillus subtilis [25] = experiment: Antimicrobial activity against Bacillus subtilis at 25 ug/ml by agar plate diffusion technique; details: read-out: IZ; outline: as §2
Staphylococcus aureus [26] = experiment: Antimicrobial activity against Staphylococcus aureus at 50 ug/ml by agar plate diffusion technique; details: read-out: IZ; outline: as §2
Candida albicans [27] = experiment: Antimicrobial activity against Candida albicans at 50 ug/ml by paper disc method; details: read-out: IZ; outline: as §1
Escherichia coli [28] = experiment: Antimicrobial activity against Escherichia coli at 25 ug/ml by agar plate diffusion technique; details: read-out: IZ; outline: as §2
Metaphire posthuma [29] = experiment: Anthelmintic activity against Pheretima posthuma assessed as time taken for parasite death at 0.2% w/v; outline: as §3

Row | SMILES | zone of inhibition at 25 µg/mL (Aspergillus niger [1]) [mm] | zone of inhibition at 25 µg/mL (Candida albicans [2]) [mm] | zone of inhibition at 50 µg/mL (Pseudomonas aeruginosa [3]) [mm] | IC50 [4] [µg/mL] | Time (Metaphire posthuma [5]) [min] | Time (Metaphire posthuma [6]) [min] | IC50 [7] [µg/mL] | zone of inhibition at 25 µg/mL (Pseudomonas aeruginosa [8]) [mm] | zone of inhibition at 50 µg/mL (Bacillus subtilis [9]) [mm] | zone of inhibition at 100 µg/mL (Candida albicans [10]) [mm] | Time (Metaphire posthuma [11]) [min] | zone of inhibition at 50 µg/mL (Aspergillus niger [12]) [mm] | zone of inhibition at 100 µg/mL (Bacillus subtilis [13]) [mm] | zone of inhibition at 100 µg/mL (Staphylococcus aureus [14]) [mm] | IC50 [15] [µg/mL] | IC50 [16] [µg/mL] | zone of inhibition at 25 µg/mL (Staphylococcus aureus [17]) [mm] | zone of inhibition at 100 µg/mL (Pseudomonas aeruginosa [18]) [mm] | zone of inhibition at 50 µg/mL (Escherichia coli [19]) [mm] | zone of inhibition at 100 µg/mL (Escherichia coli [20]) [mm] | other results
1 | CSc1nc(-c2cccc(O)c2O)c(C#N)c(=O)n1C | 8.4 | 9.48 | 8.12 | 37 (≈ 128 µM) | 65.29 | 62.28 | 41 (≈ 142 µM) | 7.67 | 15.8 | 21 | 61.02 | 10.8 | 24.4 | 13.6 | 53 (≈ 183 µM) | 48 (≈ 166 µM) | 8.7 | 12.7 | 8.78 | 10.4 | Time (Metaphire posthuma [21]): 50.1 min; zone of inhibition at 100 µg/mL (Aspergillus niger [22]): 17.1 mm; inhibition [23]: 44.1%; Time (Metaphire posthuma [24]): 58.04 min; zone of inhibition at 25 µg/mL (Bacillus subtilis [25]): 13 mm; zone of inhibition at 50 µg/mL (Staphylococcus aureus [26]): 10.6 mm; zone of inhibition at 50 µg/mL (Candida albicans [27]): 13.9 mm; zone of inhibition at 25 µg/mL (Escherichia coli [28]): 7.28 mm; Time (Metaphire posthuma [29]): 65.5 min
2 | CSc1nc(-c2ccc(Cl)cc2)c(C#N)c(=O)n1C | 9.92 | 9.27 | 9.62 | 56 (≈ 192 µM) | 60.96 | 39.29 | 54 (≈ 185 µM) | 8.85 | 18.1 | 18.4 | 55.12 | 11 | 27.3 | 15.8 | 71 (≈ 243 µM) | 64 (≈ 219 µM) | 9.68 | 11.9 | 9.82 | 11.7 | Time (Metaphire posthuma [21]): 40.51 min; zone of inhibition at 100 µg/mL (Aspergillus niger [22]): 18.7 mm; inhibition [23]: 79.1%; Time (Metaphire posthuma [24]): 48.15 min; zone of inhibition at 25 µg/mL (Bacillus subtilis [25]): 13.8 mm; zone of inhibition at 50 µg/mL (Staphylococcus aureus [26]): 11.7 mm; zone of inhibition at 50 µg/mL (Candida albicans [27]): 13.8 mm; zone of inhibition at 25 µg/mL (Escherichia coli [28]): 7.08 mm; Time (Metaphire posthuma [29]): 57.38 min
3 | CCOC(=O)c1cnn(-c2nc(-c3ccccc3O)c(C#N)c(=O)n2C)c1N | 9.21 | 10.6 | 15 | 58 (≈ 152 µM) | 55.2 | 40.03 | 57 (≈ 150 µM) | 10.2 | 14.2 | 15.5 | 47.23 | 12.6 | 23.1 | 22.8 | 64 (≈ 168 µM) | 48 (≈ 126 µM) | 12.3 | 21.1 | 17.3 | 24.4 | Time (Metaphire posthuma [21]): 38.52 min; zone of inhibition at 100 µg/mL (Aspergillus niger [22]): 18.1 mm; inhibition [23]: 54.4%; Time (Metaphire posthuma [24]): 43.09 min; zone of inhibition at 25 µg/mL (Bacillus subtilis [25]): 13.9 mm; zone of inhibition at 50 µg/mL (Staphylococcus aureus [26]): 17.4 mm; zone of inhibition at 50 µg/mL (Candida albicans [27]): 14.5 mm; zone of inhibition at 25 µg/mL (Escherichia coli [28]): 13.5 mm; Time (Metaphire posthuma [29]): 49.54 min
4 | COc1ccc(-c2nc(SC)n(C)c(=O)c2C#N)cc1 | 11.6 | 9.33 | 8.84 | 48 (≈ 167 µM) | 78.22 | 46.56 | 53 (≈ 184 µM) | 6.19 | 13.1 | 19.8 | 62.21 | 12 | 19.1 | 14.8 | 73 (≈ 254 µM) | 58 (≈ 202 µM) | 8.76 | 9.17 | 7.19 | 8.79 | Time (Metaphire posthuma [21]): 42.65 min; zone of inhibition at 100 µg/mL (Aspergillus niger [22]): 18 mm; inhibition [23]: 21.3%; Time (Metaphire posthuma [24]): 54.56 min; zone of inhibition at 25 µg/mL (Bacillus subtilis [25]): 11.7 mm; zone of inhibition at 50 µg/mL (Staphylococcus aureus [26]): 12.8 mm; zone of inhibition at 50 µg/mL (Candida albicans [27]): 11.2 mm; zone of inhibition at 25 µg/mL (Escherichia coli [28]): 5.08 mm; Time (Metaphire posthuma [29]): 72.67 min
